Measured values: ChEMBL document CHEMBL1128484, “Cardioselective ammonium, phosphonium, and sulfonium analogues of alpha-tocopherol and ascorbic acid that inhibit in vitro and ex vivo lipid peroxidation and scavenge superoxide radicals” (J Med Chem, 1995)
Blank lines part the entries; values can stand above or below the compound they belong to.

Legend:
[1] = species: Rattus norvegicus; experiment: The IC50 value was measured for inhibition of lipid autoxidation in rat brain homogenate.; assay type: functional
Procedure, shortened: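 Rat brain homogenate left to autoxidize with test compound present. The read-out is formation of thiobarbituric acid-reactive substances (TBARS). IC50 is the concentration that inhibits TBARS formation by 50%. Values are single or duplicate determinations, or means ± SD.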

[2] = The reaction rate constant (K) by measuring competition with nitroblue tetrazolium of the superoxide radicals formed by xanthine oxidase/xanthine; assay type: ADME
[3] = species: Mus musculus; experiment: The ex vivo ID50 value was measured for inhibition of lipid autoxidation in mouse heart homogenate; assay type: functional; settings: read-out: ID50 (the source's name)
Procedure, shortened: (§1)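 Groups of five CD1 mice were dosed subcutaneously, and hearts were excised 1 h later. Frozen hearts were homogenized, diluted in potassium phosphate buffer and incubated at 37 °C for 2 h. The reaction was stopped on ice with HClO4 and centrifuged. The supernatant was heated with thiobarbituric acid at 100 °C for 15 min. TBARS were extracted into n-butanol and read by fluorescence (ex 515 nm, em 553 nm) against a malondialdehyde dimethylacetal standard. ID50 was taken from semilog plots of log dose versus percent of vehicle control, using at least four doses.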

[4] = species: Mus musculus; experiment: The in vitro IC50 value was measured for inhibition of lipid autoxidation in mouse heart homogenate; assay type: functional
Procedure, shortened: (§2)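 Heart homogenate from untreated mice, diluted in potassium phosphate buffer. Test compound was added at several concentrations before 2 h incubation at 37 °C. The reaction was stopped on ice with HClO4, then heated with thiobarbituric acid at 100 °C for 15 min. TBARS were extracted into n-butanol and read by fluorescence (ex 515 nm, em 553 nm) against a malondialdehyde dimethylacetal standard. IC50 is 50% inhibition of TBARS formation.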

[5] = species: Mus musculus; experiment: The ex vivo ID50 value was measured for lipid inhibition of autoxidation in mouse heart homogenate; assay type: functional; settings: read-out: ID50 (the source's name); procedure, shortened: as §1
[6] = (§3) The reaction rate constant(K) by measuring competition with nitroblue tetrazolium of the superoxide radicals formed by xanthine oxidase/xanthine; assay type: ADME
[7] = species: Mus musculus; experiment: The in vitro IC50 value was measured for lipid inhibition of autoxidation in mouse heart homogenate; assay type: functional; procedure, shortened: as §2
[8] = tested on: Mus musculus; experiment: The ex vivo ID50 value was measured for inhibition of lipid autoxidation in mouse heart homogenate 1 hr after subcutaneous administration.; assay type: functional; settings: sc, read-out: ID50 (the source's name); procedure, shortened: as §1
[9] = as §3; assay type: functional

SMILES: Cc1c(C)c2c(c(C)c1O)CC[C@@](C)(CC(=O)[N-][N+](C)(C)C)O2
IC50 ([1]; Rattus norvegicus, Brain): 9 µM

K [2]: 27000 M⁻¹ s⁻¹
SMILES: Cc1c(C)c2c(c(C)c1O)CCC(C)(CCN(C)C)O2 (centres undefined)
ED50 [3]: > 150 µmol/kg
IC50 [4]: 19 µM

SMILES: Cc1c(C)c2c(c(C)c1O)CC[C@@](C)(CCN(C)C)O2
IC50 ([1]; Rattus norvegicus, Brain): 1 µM

SMILES: Cc1c(C)c2c(c(C)c1O)CCC(C)(C(=O)[N-][N+](C)(C)C)O2 (centres undefined)
IC50 ([1]; Rattus norvegicus, Brain): 14 µM

K [2]: 21000 M⁻¹ s⁻¹
SMILES: Cc1c(C)c2c(c(C)c1O)CC[C@@](C)(CC[N+](C)(C)C)O2.Cc1ccc(S(=O)(=O)[O-])cc1
IC50 ([1]; Rattus norvegicus, Brain): 2.3 µM

K [6]: 21000 M⁻¹ s⁻¹
SMILES: Cc1c(C)c2c(c(C)c1O)CCC(C)(CC[S+](C)C)O2.Cc1ccc(S(=O)(=O)[O-])cc1 (centres undefined)
IC50 ([1]; Rattus norvegicus, Brain): 2 µM
ED50 [5]: 6 µmol/kg
IC50 [4]: 7 µM

SMILES: Cc1c(C)c2c(c(C)c1O)CC[C@](C)(CCN(C)C)O2
IC50 ([1]; Rattus norvegicus, Brain): 1 µM

K [2]: 18000 M⁻¹ s⁻¹
SMILES: Cc1c(C)c2c(c(C)c1O)CC[C@](C)(CC[N+](C)(C)C)O2.Cc1ccc(S(=O)(=O)[O-])cc1
IC50 ([1]; Rattus norvegicus, Brain): 2.2 µM

SMILES: Cc1c(C)c2c(c(C)c1O)CC[C@](C)(CC[P+](C)(C)C)O2
IC50 ([1]; Rattus norvegicus, Brain): 2 µM

K [6]: 28000 M⁻¹ s⁻¹
SMILES: Cc1c(C)c2c(c(C)c1O)CCC(C)(CC(=O)[N-][N+](C)(C)C)O2 (centres undefined)
IC50 ([1]; Rattus norvegicus, Brain): 6 µM

SMILES: Cc1c(C)c2c(c(C)c1O)CC[C@@](C)(CC[P+](C)(C)C)O2
IC50 ([1]; Rattus norvegicus, Brain): 2 µM

K [2]: 20000 M⁻¹ s⁻¹
SMILES: Cc1c(C)c2c(c(C)c1O)CCC(C)(C(=O)O)O2 (centres undefined) [TROLOX]
IC50 [1]: 14 µM

K [6]: 21000 M⁻¹ s⁻¹
SMILES: CCCCCCCCCCCCCCCCCCOC1=C(O)[C@@H](C(O)CO)OC1=O (some centres undefined)
IC50 ([1]; Rattus norvegicus, Brain): 6 µM

SMILES: Cc1c(C)c2c(c(C)c1O)CC[C@@](C)(CCC[C@H](C)CCC[C@H](C)CCCC(C)C)O2 [alpha-TOCHOPHEROL]
IC50 ([1]; Rattus norvegicus, Brain): 14 µM

SMILES: CCCCCCCCCCCCCCCCCCOC1=C([O-])C(C(O)C[N+](C)(C)C)OC1=O (centres undefined)
IC50 ([1]; Rattus norvegicus, Brain): > 20 µM

SMILES: Cc1c(C)c2c(c(C)c1O)CC[C@](C)(CC(=O)O)O2
IC50 ([1]; Rattus norvegicus, Brain): 14 µM

K [6]: 22000 M⁻¹ s⁻¹
SMILES: CC[P+](CC)(CC)CCC1(C)CCc2c(C)c(O)c(C)c(C)c2O1.[Br-] (centres undefined)
IC50 ([1]; Rattus norvegicus, Brain): 2 µM
ED50 [5]: 7 µmol/kg
IC50 [4]: 10 µM

K [2]: 800 M⁻¹ s⁻¹
SMILES: CSCCC1(C)CCc2c(C)c(O)c(C)c(C)c2O1 (centres undefined)
IC50 ([1]; Rattus norvegicus, Brain): 3 µM
ED50 [5]: > 150 µmol/kg
IC50 [7]: 18 µM

K [2]: 24000 M⁻¹ s⁻¹
SMILES: Cc1c(C)c2c(c(C)c1O)CCC(C)(CC[N+](C)(C)C)O2.Cc1ccc(S(=O)(=O)[O-])cc1 (centres undefined)
IC50 ([1]; Rattus norvegicus, Brain): 2.6 µM
ED50 [8]: 11 µmol/kg
IC50 [4]: 19 µM

K [6]: 24000 M⁻¹ s⁻¹
SMILES: Cc1c(C)c2c(c(C)c1O)CCC(C)(CC[P+](C)(C)C)O2.[Br-] (centres undefined)
IC50 ([1]; Rattus norvegicus, Brain): 2 µM
ED50 [5]: 8 µmol/kg
IC50 [4]: 10 µM

SMILES: Cc1c(C)c2c(c(C)c1O)CC[C@](C)(CC[S+](C)C)O2
IC50 ([1]; Rattus norvegicus, Brain): 2 µM

SMILES: Cc1c(C)c2c(c(C)c1O)CC[C@](C)(CC(=O)[N-][N+](C)(C)C)O2
IC50 ([1]; Rattus norvegicus, Brain): 8 µM

SMILES: Cc1c(C)c2c(c(C)c1O)CC[C@@](C)(CC[S+](C)C)O2
IC50 ([1]; Rattus norvegicus, Brain): 2 µM

SMILES: Cc1c(C)c2c(c(C)c1O)CC[C@@](C)(CC(=O)O)O2
IC50 ([1]; Rattus norvegicus, Brain): 17 µM

K [2]: 600000 M⁻¹ s⁻¹
SMILES: C[N+](C)(C)CC(O)C1OC(=O)C(O)=C1[O-] (centres undefined)
IC50 ([1]; Rattus norvegicus, Brain): > 200 µM

K [9]: 350000 M⁻¹ s⁻¹
SMILES: O=C1O[C@H]([C@@H](O)CO)C(O)=C1O
